This note sets out measurements from ChEMBL document CHEMBL1125653, “Synthesis and pharmacological evaluation of a major metabolite of ameltolide, a potent anticonvulsant” (1991).

What all share (format): functional
In test [1] the test system is Mus musculus. The test can be described thus: Anticonvulsant effect by maximal electroshock assay in mice after peroral administration. As to conditions: po. Put shortly:
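Male CF-1 mice, 18–26 g, fasted from food and water 1.5 h; compounds suspended in 5% acacia/water, given orally at 0.01 mL/g. Tested at each compound's time of peak effect. MES: 50 mA ac for 0.1 s via corneal electrodes; protection = no hindlimb tonic extension. Groups of 12 mice at several doses; ED50 and 95% confidence limits computed from dose–effect data.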

Test [2] has as its system Mus musculus. The test can be described thus: Anticonvulsant effect by maximal electroshock assay in mice after intravenous administration. Put shortly:
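Male CF-1 mice, 18–26 g. Compounds dissolved in 2.5% ethanol–2.5% emulphor/water and injected into the tail vein 5 min before MES: 50 mA ac, 0.1 s, corneal electrodes. Absence of tonic hindlimb extension scored as protection. Groups of 12 mice per dose; ED50 with 95% confidence limits calculated from dose–effect data.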

Test [3] has as its system Mus musculus. The test can be described thus: Time to peak anticonvulsant effect was measured after oral dosing in mice. Put shortly:
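Time to peak anticonvulsant effect in MES-tested male CF-1 mice after oral dosing (5% acacia/water suspension, 0.01 mL/g, 1.5 h fasted). Used to set the test time for the oral ED50 determinations.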

Test [4] relates to Mus musculus. The test can be described thus: Anticonvulsant effect by horizontal screen assay in mice after peroral administration. As to conditions: po, in the assay text read “Neurological impairment” for “Anticonvulsant effect”. Put shortly: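 Neurological impairment in previously trained male CF-1 mice (18–26 g) after oral dosing in 5% acacia/water (0.01 mL/g; 1.5 h food and water deprivation). Each mouse placed on a 13 × 13 cm no. 4 mesh wire screen, which was rotated 180°. Scored on whether it climbed back to the top within 1 min. Groups of 12 per dose; ED50 with 95% confidence limits.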

Test [5] in a line: Protective index measured as the ratio of HS ED50/MES ED50 values. Put shortly: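 Ratio of oral horizontal-screen ED50 to oral MES ED50 in male CF-1 mice. Both ED50s were derived from groups of 12 mice given compound suspended in 5% acacia/water.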

Structures are written as SMILES. A value given as a limit tells only on which side of the number the result lay.

With `Cc1cccc(CO)c1NC(=O)c1ccc(N)cc1`, the ED50 amounted to 10.9 mg/kg with Mus musculus [1], 3.9 mg/kg in the test with Mus musculus [2] and 66 mg/kg with Mus musculus [4]. In the test on Mus musculus [3], this molecule displayed a TPE of 1 h. Moreover, the Protective index in test [5] amounted to 6.
Regarding `CC(=O)Nc1ccc(C(=O)Nc2c(C)cccc2CO)cc1`, the results for the ED50 in the test on Mus musculus [1] and in the test with Mus musculus [2] were greater than 100 mg/kg and greater than 80 mg/kg, respectively. The molecule further showed a TPE in the test on Mus musculus [3] of 1 h.
For the molecule `CC(=O)Nc1ccc(C(=O)Nc2c(C)cccc2C)cc1`, the ED50 in the test on Mus musculus [1] came out at 4.7 mg/kg; in the test with Mus musculus [2], 19.9 mg/kg; in the test with Mus musculus [4], 96.4 mg/kg. In addition, the TPE with Mus musculus [3] was 2 h. In test [5], the Protective index was 21.
For `O=C1NC(=O)C(c2ccccc2)(c2ccccc2)N1` [PHENYTOIN], the ED50 in the test with Mus musculus [1] turned out to be 8.1 mg/kg; in the test with Mus musculus [4], 83.7 mg/kg. Also, the TPE in the test on Mus musculus [3] is 2 h.
Consider `Cc1cccc(C)c1NC(=O)c1ccc(N)cc1` [AMELTOLIDE], for which the values for the ED50 in the test with Mus musculus [1], in the test with Mus musculus [2] and in the test on Mus musculus [4] were 1.4 mg/kg, 19.9 mg/kg and 23 mg/kg, respectively. Further, the TPE in the test on Mus musculus [3] was determined as 0.5 h. In addition, the Protective index in test [5] turned out to be 13.
